Laboratory results: ChEMBL document CHEMBL3102809, “Investigation of fluorinated and bifunctionalized 3-phenylchroman-4-one (isoflavanone) aromatase inhibitors” (Bioorg Med Chem, 2014)
Blank lines part the entries; values can stand above or below the compound they belong to. The source made the active and inactive calls. The rule behind the calls is not given here.

Assays:
[1] = Ratio of IC50 for human MCF7 cells to IC50 for human recombinant aromatase
[2] = test system: MCF7; experiment: Cytotoxicity against estrogen-dependent human MCF7 cells after 72 hrs by MTT assay; assay type: functional, cell-based; details: for IC50: MCF7, 72 h
[3] = biological target: T1, Aromatase (Homo sapiens, UniProt P11511); experiment: Inhibition of human recombinant aromatase expressed in baculovirus-infected cell system using 7-methoxy-trifluoromethylcoumarin as substrate after 30 mins by fluorescence assay
T1 sequence (P11511 whole entry): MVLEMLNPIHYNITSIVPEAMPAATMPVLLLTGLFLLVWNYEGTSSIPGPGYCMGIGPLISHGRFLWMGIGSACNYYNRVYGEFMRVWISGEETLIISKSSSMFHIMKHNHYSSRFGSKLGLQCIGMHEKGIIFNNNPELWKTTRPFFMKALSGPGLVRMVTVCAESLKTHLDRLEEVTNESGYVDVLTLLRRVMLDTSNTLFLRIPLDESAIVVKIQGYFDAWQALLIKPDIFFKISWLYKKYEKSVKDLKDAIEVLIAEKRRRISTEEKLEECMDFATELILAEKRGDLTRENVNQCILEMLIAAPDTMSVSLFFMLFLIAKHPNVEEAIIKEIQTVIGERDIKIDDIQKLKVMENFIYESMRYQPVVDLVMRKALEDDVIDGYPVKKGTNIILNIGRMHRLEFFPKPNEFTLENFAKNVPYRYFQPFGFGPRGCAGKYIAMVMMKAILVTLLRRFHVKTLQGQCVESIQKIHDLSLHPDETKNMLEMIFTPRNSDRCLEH

[4] = test system: MCF7; experiment: Cytotoxicity against […] human MCF7 cells after 72 hrs by MTT assay; assay type: functional, cell-based
How it was run: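 MCF-7 cells were raised without estrogen and without phenol red. They were seeded at 15,000/well, incubated overnight at 37 °C, then treated 72 h with freshly dissolved compounds. Viability was read by MTT (4 h), with DMSO solubilization and absorbance at 570 nm, and IC50 was calculated.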

[5] = biological target: T1, Aromatase

IC50 ([3]; read-out: IC50): 2.5 µM
Compound: COc1ccc2c(c1)C(=O)C(c1cccnc1)CO2 (configuration not stated)
growth inhibition (GI) [2]: inactive | growth inhibition (GI) [4]: inactive

IC50 ([3]; read-out: IC50): 24 µM
Compound: O=C1c2ccccc2OCC1c1ccccc1F (configuration not stated)
Ratio IC50 [1]: 2

IC50 ([3]; read-out: IC50): 20 µM
Compound: O=C1c2ccccc2OCC1c1cc(F)cc(F)c1 (configuration not stated)

IC50 [3]: Not Active
Compound: O=C1c2cc(F)cc(F)c2OCC1c1ccccc1 (configuration not stated)
Ratio IC50 [1]: 2

IC50 ([3]; read-out: IC50): 33 µM
Compound: O=C1c2ccccc2OCC1c1ccc(F)cc1 (configuration not stated)
Ratio IC50 [1]: 2

IC50 ([3]; read-out: IC50): 0.8 µM
Compound: O=C1c2cc(F)ccc2OCC1c1cccnc1 (configuration not stated)
growth inhibition (GI) [2]: inactive

IC50 ([3]; read-out: IC50): 67.1 µM
Compound: O=C1c2cccc(F)c2OCC1c1cccnc1 (configuration not stated)
IC50 [2]: 43 µM

IC50 [3]: Not Active
Compound: O=C1c2ccccc2OCC1c1ccc(C(F)(F)F)cc1 (configuration not stated)
Ratio IC50 [1]: 2

IC50 ([3]; read-out: IC50): 35 µM
Compound: O=C1c2ccccc2OCC1c1cccc(F)c1 (configuration not stated)
Ratio IC50 [1]: 2

IC50 ([3]; read-out: IC50): 15 µM
Compound: O=C1c2cccc(F)c2OCC1c1ccccc1 (configuration not stated)
Ratio IC50 [1]: 2

More lines, now with the values behind:

Compound: O=C1c2cc(F)ccc2OCC1c1ccccc1 (configuration not stated)
Ratio IC50 [1]: 2

Compound: O=C1c2ccccc2OCC1c1ccc(-c2ccccc2)cc1 (configuration not stated)
growth inhibition (GI) [2]: inactive

Compound: O=C1c2cc(Br)ccc2OCC1c1ccccc1 (configuration not stated)
IC50 [2]: 100 µM

Compound: O=c1c(-c2ccccc2)coc2ccccc12 [ISOFLAVONE]
IC50 [5]: Not Active

Compound: O=C1c2ccccc2OCC1c1cccnc1 (configuration not stated)
IC50 [2]: 31 µM

Compound: COc1ccc2c(c1)C(=O)C(c1ccc(Oc3ccccc3)cc1)CO2 (configuration not stated)
IC50 [3]: Not Active

Compound: O=C1c2c(ccc3ccccc23)OCC1c1ccc(Oc2ccccc2)cc1 (configuration not stated)
IC50 ([3]; read-out: IC50): 190 µM
